pEC50, pIC50: −log10 of the molar value.
system: Trypanosoma cruzi; test: Antitrypanosomal activity against bloodstream trypomastigote form of Trypanosoma cruzi Y isolated from albino mouse blood after 24 hrs; format: functional, organism-based; settings: not given
Method in brief: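 Y-strain bloodstream trypomastigotes taken from infected albino mice at peak parasitaemia, isolated by differential centrifugation, and resuspended at 10^7 cells/mL in DMEM with 10% mouse blood. Compounds were added from DMSO stocks, with final DMSO never above 0.1%.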

Row | Compound | pIC50
1 | O=C1C(=O)c2ccccc2C2=C1C[C@@H]1CCC=C[C@@H]1O2 | 3.79
2 | CC1(C)CCc2c(c3ccccc3c3nc(-c4c[nH]c5ccccc45)[nH]c23)O1 | 4.70
3 | Cc1ccc(C2CC(c3cccs3)C3=C(O2)c2ccccc2C(=O)C3=O)cc1 (centres undefined) | 2.73
4 | O=C1C(=O)c2ccccc2C2=C1C[C@@H]1CC=C[C@@H]1O2 | 4.20
5 | CC1(C)OC2=C(C(=O)C(=O)c3ccccc32)C1Nc1ccccc1 (centres undefined) | 4.06
6 | Cc1ccc(C2CC(c3ccccc3)C3=C(O2)c2ccccc2C(=O)C3=O)cc1 (centres undefined) | 3.07
7 | CCOc1ccc(C2CCC3=C(O2)c2ccccc2C(=O)C3=O)cc1 (centres undefined) | 3.88
8 | Cc1ccc(C2CCC3=C(O2)c2ccccc2C(=O)C3=O)cc1 (centres undefined) | 4.29
9 | Cc1ccc(C2CCC3=C(O2)c2ccccc2C(=O)C3=O)c(C)c1 (centres undefined) | 3.16
10 | CC1(C)CCC2=C(O1)c1ccccc1C1(CO1)C2=O (centres undefined) | 5.89
11 | O=C1C(=O)c2ccccc2C2=C1CCC(c1ccc(F)cc1)O2 (centres undefined) | 4.01
12 | CC1(C)CCc2c(c3ccccc3c3nc(-c4ccc5c(c4)OCO5)oc23)O1 | 4.60
13 | O=C1C(=O)c2ccccc2C2=C1CCC(c1ccc(Cl)cc1)O2 (centres undefined) | 4.69
14 | COC1CC[C@H]2CC3=C(O[C@H]2O1)c1ccccc1C(=O)C3=O (some centres undefined) | 3.06

More lines, now with the values ahead:

Row | pIC50 | Compound
15 | 4.45 | O=C1C(=O)c2ccccc2C2=C1C[C@@H]1CCCO[C@@H]1O2
16 | 3.48 | CCOC1CC[C@H]2CC3=C(O[C@H]2O1)c1ccccc1C(=O)C3=O (some centres undefined)
17 | 3.92 | COc1ccc(C2CCC3=C(O2)c2ccccc2C(=O)C3=O)cc1 (centres undefined)
18 | 3.91 | CC1(c2ccccc2)CCC2=C(O1)c1ccccc1C(=O)C2=O (centres undefined)
19 | 4.25 | O=C1C(=O)c2ccccc2C2=C1CCC(c1ccccc1)O2 (centres undefined)
20 | < 2.40 | Cc1ccc(C2CC(c3ccc([N+](=O)[O-])cc3)C3=C(O2)c2ccccc2C(=O)C3=O)cc1 (centres undefined)

same assay, conditions: read-out: ED50 (the source's name)

Row | pEC50 | Compound
21 | 4.21 | CC1(C)CCc2c(c3ccccc3c3nc4cc(Nc5ccccc5)/c(=N/c5ccccc5)cc-4n(-c4ccccc4)c23)O1

system: Trypanosoma cruzi; test: Ratio of Benzidazole IC50 to compound IC50 for bloodstream trypomastigote form of Trypanosoma cruzi Y; format: functional; settings: not given

Row | Compound | Ratio IC50
22 | O=C1C(=O)c2ccccc2C2=C1C[C@@H]1CC=C[C@@H]1O2 | 2
23 | O=C1C(=O)c2ccccc2C2=C1CCC(c1ccccc1)O2 (centres undefined) | 2
24 | Cc1ccc(C2CCC3=C(O2)c2ccccc2C(=O)C3=O)cc1 (centres undefined) | 2
